# Results as given in publication PMC6055619 (British Journal of Haematology, 2018).
# “Also recorded” adds a separate entry of the source.
# What was measured:
# patients with NDMM [1] = test: Phase 1 dose escalation; type: in vivo, human; settings: twice-weekly ixazomib 3·0 or 3·7 mg plus Rd
# In short: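 Phase 1 tested two fixed ixazomib doses (3·0 and 3·7 mg) with a standard 3 + 3 scheme, scoring DLTs during cycle 1. MTD was the highest dose with ≤1 of 6 evaluable patients having a DLT. RP2D selection also used response rates and toxicity over later cycles.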
# patients with NDMM [2] = test: Adverse events graded by NCI CTCAE v4·03; type: in vivo, human
# In short: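 AEs were recorded throughout treatment and for 30 days after the last dose, and graded by NCI CTCAE v4·03 in all patients given ≥1 dose of any study drug. Maintenance patients had responding or stable disease after 16 cycles of ixazomib-Rd induction. They then took single-agent oral ixazomib on days 1, 4, 8 and 11 of 21-day cycles, at the last-tolerated induction dose, until progression or unacceptable toxicity.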
# [3] = Ixazomib plasma pharmacokinetics, non-compartmental analysis; type: in vivo, human; settings: for AUC(0-t): 3 mg, AUC0–72, geometric mean (%CV), RP2D 3·0 mg
# In short: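 Phase 1 patients took fixed oral ixazomib 3·0 or 3·7 mg on an empty stomach (≥1 h before or ≥2 h after a meal), on days 1, 4, 8 and 11 of a 21-day cycle. Co-dosing was lenalidomide 25 mg on days 1–14 plus dexamethasone 20 mg. Serial plasma samples were taken, and non-compartmental parameters were calculated on cycle 1 days 1 and 11. Values are reported as geometric mean (%CV).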
# [4] = ref Gupta et al, 2015b; cited from earlier work
# [5] = during single-agent ixazomib maintenance
# [6] = patients who received single-agent ixazomib maintenance
# [7] = received maintenance, n = 18, new-onset AEs during cycle ≥17
structure (smiles),measurement,setting,value
CC(C)C[C@H](NC(=O)CNC(=O)c1cc(Cl)ccc1Cl)B(O)O [ixazomib],Dose-limiting toxicities in cycle 1,patients with NDMM [1],No dose‐limiting toxicities; also recorded: no DLTs
same,New-onset drug-related grade 3 PN NEC,patients with NDMM [2]; during maintenance,6%
same,New-onset drug-related grade 3 hyperglycaemia,patients with NDMM [2]; during maintenance,0%
same,"New-onset drug-related grade 3 rashes, eruptions and exanthems NEC",patients with NDMM [2]; during maintenance,6%
same,New-onset drug-related PN NEC,patients with NDMM [2]; [5],28%
same,New-onset drug-related fatigue,patients with NDMM [2]; [5],11%
same,"New-onset drug-related rashes, eruptions and exanthems NEC",patients with NDMM [2]; [5],17%
same,New-onset AEs resulting in dose reductions,patients with NDMM [2]; patients who received ixazomib maintenance,33%
same,New-onset drug-related AEs during maintenance,patients with NDMM [2]; [6],89%
same,New-onset drug-related grade 3 AEs during maintenance,patients with NDMM [2]; [6],28%
same,On-study deaths,"patients with NDMM [2]; received maintenance, n = 18, cycle ≥17",0 n (%)
same,AE resulting in any study drug dose reduction,patients with NDMM [2]; [7],6 (33) n (%)
same,AE resulting in discontinuation,patients with NDMM [2]; [7],3 (17) n (%)
same,Any AE,patients with NDMM [2]; [7],16 (89) n (%)
same,Any SAE,patients with NDMM [2]; [7],2 (11) n (%)
same,Any drug-related AE,patients with NDMM [2]; [7],16 (89) n (%)
same,Any drug-related SAE,patients with NDMM [2]; [7],2 (11) n (%)
same,Any drug-related grade ≥3 AE,patients with NDMM [2]; [7],5 (28) n (%)
same,Any grade ≥3 AE,patients with NDMM [2]; [7],8 (44) n (%)
same,"Drug-related ALT increased, All-grade",patients with NDMM [2]; [7],1 (6) n (%)
same,"Drug-related ALT increased, Grade 3",patients with NDMM [2]; [7],0 n (%)
same,"Drug-related Anxiety, All-grade",patients with NDMM [2]; [7],0 n (%)
same,"Drug-related Anxiety, Grade 3",patients with NDMM [2]; [7],0 n (%)
same,"Drug-related Constipation, All-grade",patients with NDMM [2]; [7],0 n (%)
same,"Drug-related Constipation, Grade 3",patients with NDMM [2]; [7],0 n (%)
same,"Drug-related Diarrhoea, All-grade",patients with NDMM [2]; [7],5 (28) n (%)
same,"Drug-related Diarrhoea, Grade 3",patients with NDMM [2]; [7],1 (6) n (%)
same,"Drug-related Dizziness, All-grade",patients with NDMM [2]; [7],1 (6) n (%)
same,"Drug-related Dizziness, Grade 3",patients with NDMM [2]; [7],0 n (%)
same,"Drug-related Dysgeusia, All-grade",patients with NDMM [2]; [7],0 n (%)
same,"Drug-related Dysgeusia, Grade 3",patients with NDMM [2]; [7],0 n (%)
same,"Drug-related Fatigue, All-grade",patients with NDMM [2]; [7],2 (11) n (%)
same,"Drug-related Fatigue, Grade 3",patients with NDMM [2]; [7],0 n (%)
same,"Drug-related Hyperglycaemia, All-grade",patients with NDMM [2]; [7],2 (11) n (%)
same,"Drug-related Hyperglycaemia, Grade 3",patients with NDMM [2]; [7],0 n (%)
same,"Drug-related Hyponatraemia, All-grade",patients with NDMM [2]; [7],0 n (%)
same,"Drug-related Hyponatraemia, Grade 3",patients with NDMM [2]; [7],0 n (%)
same,"Drug-related Insomnia, All-grade",patients with NDMM [2]; [7],0 n (%)
same,"Drug-related Insomnia, Grade 3",patients with NDMM [2]; [7],0 n (%)
same,"Drug-related Muscle spasms, All-grade",patients with NDMM [2]; [7],0 n (%)
same,"Drug-related Muscle spasms, Grade 3",patients with NDMM [2]; [7],0 n (%)
same,"Drug-related Muscular weakness, All-grade",patients with NDMM [2]; [7],2 (11) n (%)
same,"Drug-related Muscular weakness, Grade 3",patients with NDMM [2]; [7],1 (6) n (%)
same,"Drug-related Nausea, All-grade",patients with NDMM [2]; [7],6 (33) n (%)
same,"Drug-related Nausea, Grade 3",patients with NDMM [2]; [7],1 (6) n (%)
same,"Drug-related Neutropenia, All-grade",patients with NDMM [2]; [7],0 n (%)
same,"Drug-related Neutropenia, Grade 3",patients with NDMM [2]; [7],0 n (%)
same,"Drug-related Neutrophil count decreased, All-grade",patients with NDMM [2]; [7],1 (6) n (%)
same,"Drug-related Neutrophil count decreased, Grade 3",patients with NDMM [2]; [7],1 (6) n (%)
same,"Drug-related PN NEC, All-grade",patients with NDMM [2]; [7],5 (28) n (%)
same,"Drug-related PN NEC, Grade 3",patients with NDMM [2]; [7],1 (6) n (%)
same,"Drug-related Peripheral oedema, All-grade",patients with NDMM [2]; [7],2 (11) n (%)
same,"Drug-related Peripheral oedema, Grade 3",patients with NDMM [2]; [7],0 n (%)
same,"Drug-related Pneumonia, All-grade",patients with NDMM [2]; [7],0 n (%)
same,"Drug-related Pneumonia, Grade 3",patients with NDMM [2]; [7],0 n (%)
same,"Drug-related Rashes, eruptions and exanthems NEC, All-grade",patients with NDMM [2]; [7],3 (17) n (%)
same,"Drug-related Rashes, eruptions and exanthems NEC, Grade 3",patients with NDMM [2]; [7],1 (6) n (%)
same,"Drug-related Thrombocytopenia, All-grade",patients with NDMM [2]; [7],0 n (%)
same,"Drug-related Thrombocytopenia, Grade 3",patients with NDMM [2]; [7],0 n (%)
same,"Drug-related Vomiting, All-grade",patients with NDMM [2]; [7],3 (17) n (%)
same,"Drug-related Vomiting, Grade 3",patients with NDMM [2]; [7],1 (6) n (%)
same,Tmax,"[3]; human, plasma, oral",1 h
same,AUC(0-t),"[3]; human, plasma, oral, day 1",315 ng·h/mL
same,AUC(0-t),"[3]; human, plasma, oral, day 11",1110 ng·h/mL
same,Pharmacokinetic interaction of ixazomib with Rd,[3]; pharmacokinetic data similar to other studies,no pharmacokinetic interaction
same,Effects on QTc or heart rate,[4],no clinically meaningful effects
